# Hits are enriched below; roughly 2.2% of the tested compounds scored in any of these assays.
# proKLK7 act – activates the human kallikrein-7 zymogen | P49862 | purified proKLK7, EDANS-DABCYL substrate fluorescence; 100% is mature enzyme control, 0% vehicle | activation, % at 7 µM | 370,000 compounds, 0.9% hits;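 active = activation above the mean of all tested compounds plus 3 SD, computed per campaign excluding outliers beyond control limits, cut at about 13% in these data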
# Neddyl block – blocks human cullin neddylation | 360,000 compounds, 0.58% hits | calls only at 25 µM | TR-FRET cullin neddylation, biochemical; in the data active = inhibition above about 36%
# DDE Tn6 FP inh – disrupts Tn6 cyclic peptide binding to fibrin D-Dimer-E complex; P02675; Fibrin DD(E) TRITC-Tn6 fluorescence polarization displacement; inhibition, % at 8.3 µM; 370,000 compounds, 0.21% hits;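 active = inhibition above a per-campaign cutoff: mean of compounds within control limits plus 3 SD, cut at about 15% in these data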;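 note: 0% = median of all compound wells on the plate and 100% = blocking peptide control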
# Target sequence (P02675 whole entry, looked up): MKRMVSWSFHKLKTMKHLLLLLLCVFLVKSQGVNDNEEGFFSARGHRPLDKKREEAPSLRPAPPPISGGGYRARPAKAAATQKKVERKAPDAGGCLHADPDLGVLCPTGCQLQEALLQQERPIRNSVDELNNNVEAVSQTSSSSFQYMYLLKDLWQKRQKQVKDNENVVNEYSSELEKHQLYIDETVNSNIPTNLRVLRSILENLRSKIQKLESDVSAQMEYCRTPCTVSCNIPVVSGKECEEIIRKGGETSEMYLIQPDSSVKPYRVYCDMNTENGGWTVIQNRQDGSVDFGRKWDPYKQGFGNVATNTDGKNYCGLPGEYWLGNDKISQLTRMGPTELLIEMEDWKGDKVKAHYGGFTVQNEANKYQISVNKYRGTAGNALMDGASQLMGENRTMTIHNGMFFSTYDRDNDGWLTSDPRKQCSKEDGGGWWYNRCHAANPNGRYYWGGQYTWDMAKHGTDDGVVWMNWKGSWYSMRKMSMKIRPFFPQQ
# MT1-MMP act inh – inhibitors of human MT1-MMP activation | 360,000 compounds, 0.061% hits | HT1080 RFP-PRO-GFP cells, GFP/RFP ratio fluorescence, overnight; percent of plate control window, DMSO zero | AID 651647 | GFP/RFP ratio change, % at 20 µM;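 active = GFP/RFP ratio change of at least 30% with cell ATP level not reduced by more than half and red fluorescence within 50% of control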
#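 Assay system: HT1080 RFP-PRO-GFP cells | Dosing: 20 µM single dose, 1% DMSO | Incubation: Cells overnight before dosing, compound overnight, 37 °C, 5% CO2 | Evaluation: GFP/RFP fluorescence ratio | Control set: DMSO-only wells and HT1080 RFP-L50D-GFP cell wells as references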
# SKN-1 inh – inhibitors of C. elegans SKN-1; 360,000 compounds, 0.49% hits; inhibition, % at 21.8 µM; C. elegans VP596 Pgst-4::GFP/RFP ratio, acrylamide-induced, 24 h; AID 624304;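 active = interference check ratio from 0.5 to 1.5 plus GFP to RFP signal ratio inhibition reaching or exceeding a fixed threshold, cut at about 30% in these data, passing the limit was not always enough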
# DDE Tn7 FP inh – DD(E)-Tn7 binding inhibition, primary FP screen; P02675; FP displacement of FITC-Tn7 peptide from fibrin DD(E); 0% = median of compound wells per plate; inhibition, % at 8.3 µM; 370,000 compounds, 0.13% hits;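 active = inhibition above the mean of compounds falling within the control limits plus 3 SD of them, cut at about 14% in these data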;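 note: 0% = plate median of compound wells and 100% = 10 µM Aha-Tn7 peptide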
#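 system = human fibrin DD(E) protein | quantity = DD(E) 2 µM final | medium = Tris/NaCl/CaCl2 buffer, pH 7.8 | also added = labelled Tn7 tracer, 0.1 µM | compound dosing = single point at 8.3 µM | timing = compound with protein 10 min, then 3 h after probe, room temperature | signal = FP measurement | benchmarks = Aha-Tn7 high control | repeats = one replicate per compound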
# DDE Tn7 confirm – DD(E)-Tn7 binding inhibition, FP confirmation | 460 compounds, 5% hits | FP displacement of TRITC-Tn7 peptide from DD(E); 0% set at plate's compound-well median | AID 720628 | shares compounds with DDE Tn7 FP inh | inhibition, % at 8.3 µM;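 active = inhibition above the campaign cutoff, the mean of compounds within control limits plus 3 SD, cut at about 14% in these data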;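 note: 100% = median FP of high control wells holding Aha-Tn7 inhibitor peptide; displacers lower polarization since freed probe rises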
# Tn7 DDE ctr – DD(E)-Tn7 binding inhibition, counter-screen; inhibition, % at 8.3 µM; 460 compounds, 3% hits; shares compounds with DDE Tn7 FP inh; fibrin DD(E), TRITC-Tn7 probe displacement, fluorescence polarization; AID 720633;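 active = inhibition above the cutoff, the mean of compounds lying between the control bounds plus 3 SD of those compounds, cut at about 17% in these data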;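 note: 0% = median of compound sample wells and 100% = excess unlabeled Aha-Tn7 peptide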
# * hit, by the source's call; i = inactive; nt = no result given.
SMILES,proKLK7 act,Neddyl block,DDE Tn6 FP inh,MT1-MMP act inh,SKN-1 inh,DDE Tn7 FP inh,DDE Tn7 confirm,Tn7 DDE ctr
CSCCCNC(=O)c1oc(=O)c2ccccc2c1-c1ccc(C)cc1,0,nt,7,nt,nt,15*,-2,-3
O=C(NCCC(=O)N1CCN(c2ccccn2)CC1)c1ccc([N+](=O)[O-])cc1,-1,i,1,-1,-2,15*,-4,-17
CCN1C[C@@H]2[C@@H]3C(=O)N(C)C(=O)[C@@H]3[C@](Cc3ccccc3)(C1=O)N2C(=O)c1ccc(C)cc1,-1,i,-6,0,20,-6,nt,nt
COC(=O)C1CN(CC(C)C)CCS(=O)(=O)N1Cc1ccc(OC)cc1 (stereo not drawn),0,nt,-9,nt,nt,4,nt,nt
COc1ccc(NS(=O)(=O)c2ccc(C)c(NC(=O)C3CCCO3)c2)cc1 (stereo not drawn),0,i,-3,3,0,1,nt,nt
COC(=O)C1=C(C)N(Cc2ccccc2)C(=NCCc2cccnc2)N[C@H]1c1ccccc1,nt,i,nt,-3,23,nt,nt,nt
CC(=O)Nc1sc(C)c(C)c1C(=O)OCC(=O)Nc1ccccc1C(F)(F)F,1,i,5,0,7,16*,3,2
COc1cccc(NC(=O)COC(=O)c2ccc(S(=O)(=O)NCc3ccco3)cc2)c1,-1,i,4,-5,0,15*,0,-5
Cn1cccc1CNCc1ccccc1Cl,0,i,9,8,16,-1,nt,nt
O=S(=O)(c1ccc(SCc2ccccc2)nc1)N1CCCCC1,0,i,-5,8,-10,-9,nt,nt
CC1(C)Cc2c(cnn2-c2ccccc2)C(NC(=O)CCCN2CCCCC2=O)C1 (stereo not drawn),1,i,-1,-1,2,16*,1,0
O=C(N/N=C/c1sc(=O)[nH]c1-[n+]1ccc2ccccc2c1)c1ccccc1[O-],1,i,-5,-66,24,20*,4,2
O=C(C(=Cc1ccccc1)c1ccccc1)c1ccccc1,0,i,10,2,20,16*,0,-1
CC(=O)c1nc(N2C(=O)CC(Cc3cccc(C)c3)C2=O)sc1C (stereo not drawn),-2,i,-6,-4,13,16*,2,2
Brc1ccc(-c2ccc3c(n2)CCCN3Cc2ccccn2)cc1,-1,nt,6,nt,nt,5,nt,nt
Cn1cccc1Cc1nnc(SCC(=O)N2CCCc3ccccc32)n1-c1ccc(F)cc1,0,i,7,5,13,-6,nt,nt
Cc1ccc(C)c(N2CCN(S(=O)(=O)c3ccc(-c4ccc(=O)[nH]n4)o3)CC2)c1,0,i,1,4,-7,4,nt,nt
COc1ccc(CCNC(=O)CC2SC(=NCc3ccccc3)NC2=O)cc1 (stereo not drawn),0,i,1,3,3,15*,-2,-6
C[C@@]12CCC=C[C@H]1[C@H](c1ccc(/C=C/c3ccccc3)cc1F)N(Cc1ccccc1)C2=O,-23,i,11,-7,5,16*,8,3
O=c1ccc(-c2ccc(S(=O)(=O)N3CCCCC3)o2)n[nH]1,1,i,6,1,16,14*,-1,0
CN(CC(=O)NCc1ccc(F)cc1)Cc1ccc(Br)cc1,0,i,6,1,2,4,nt,nt
Cc1ccc(N2C(=O)c3cccc4c(N)ccc(c34)C2=O)c2cccnc12,-1,i,0,-135,-8,19*,-33,5
Cc1ccc(/C=N/N2C(=O)C3C(C2=O)C2C=CC3C23CC3)o1 (stereo not drawn),0,i,-2,-3,17,14*,4,4
CC[C@H]1OC(=O)[C@H](C)[C@@H](O[C@H]2C[C@@](C)(OC)[C@@H](O)[C@H](C)O2)C(C)[C@@H](O[C@@H]2O[C@H](C)C[C@H](N(C)C)[C@H]2O)[C@](C)(O)C[C@@H](C)CN(C)[C@H](C)[C@@H](O)[C@]1(C)O (stereo partly drawn),0,nt,9,nt,nt,14*,5,5
CC(C)C(=O)Nc1ccccc1-c1nc2ccccc2[nH]c1=O,-3,i,6,2,9,-1,nt,nt
SMILES,proKLK7 act,Neddyl block,DDE Tn6 FP inh,MT1-MMP act inh,SKN-1 inh,DDE Tn7 FP inh,DDE Tn7 confirm,Tn7 DDE ctr
O=C1NC(c2ccccn2)Nc2sc3c(c21)CCC3 (stereo not drawn),-5,i,-4,5,-3,4,nt,nt
Cc1onc(C(=O)Nc2sc3c(c2C(N)=O)CCCC3)c1[N+](=O)[O-],0,i,1,0,-4,16*,3,0
COC(=O)C1C(O)=C(C=Nc2ccccc2)C(=O)CC1(C)C (stereo not drawn),0,i,-9,0,-14,-2,nt,nt
C#CCNc1ccc([N+](=O)[O-])cc1,0,i,-1,2,-12,19*,14,2
C=C1CCC[C@]2(C)C[C@H]3OC(=O)C(CN4CCCCC4CO)[C@H]3CC12 (stereo partly drawn),0,i,-3,-20,18,2,nt,nt
CCOC(=O)C(=Cc1cc(=O)c(OC)co1)C(=O)OCC,0,i,5,-24,-5,0,nt,nt
Cc1ccc(NC(=O)CN2C(=O)N/C(=C/c3cc(C)n(-c4cccc(C(=O)O)c4)c3C)C2=O)cc1,1,i,-5,-2,8,-5,nt,nt
Cc1cccc(NC(=O)c2cccc(C(=O)Nc3cccc(C)n3)c2)n1,0,i,-8,-3,3,4,nt,nt
CCN(C(=O)C(C)N1C(=O)/C(=C/c2ccco2)SC1=S)C1CCS(=O)(=O)C1 (stereo not drawn),1,i,9,15,15,14*,0,-4
COc1ccc([C@H]2CC(=O)C=C(c3ccc(Cl)c(F)c3)C2)cc1,0,i,-7,4,16,14*,7,5
COC(=O)C1CN(C2CCCC2)CCS(=O)(=O)N1Cc1ccccc1 (stereo not drawn),0,nt,0,nt,nt,16*,-2,-5
Cc1nc2c([nH]1)C1(CCN(Cc3ccccc3)CC1)C(C#N)=C(N)O2,2,i,-2,-12,21,8,nt,nt

# Bioassay records from PubChem.
